Consider 1 compound from ChEMBL document CHEMBL4732121, “Imidazo[1,2-a]quinoxalines for melanoma treatment with original mechanism of action” (Eur J Med Chem, 2021).

In data set [1] the test system is A-375. Description: Antitumor activity against human A-375 cells xenografted in Balb/c nude mouse assessed as change in tumor inflammation at 75 mg/kg, ip administered 3 times a week during first week and twice a week for next 2 weeks measured post last dose by trichrome staining based histopathological analysis. It is filed as functional, organism-based. Conditions: time 3.0 weeks. A digest of the protocol:
(§1)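 Balb/c nude mice given 10×10^6 A375 cells in PBS subcutaneously in the right flank under isoflurane. Groups of 6-12 allocated on Day 14 at 110-130 mm^3 mean tumor volume; dosed ip for three weeks. Drug in DMSO/Tween 80 (1:1) diluted with saline; vehicle DMSO/Tween 80/saline (1:1:8). Tumors fixed in buffered 3.7% formalin and read blind by a veterinary pathologist after mid-sagittal section.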
On the technique in general: Xenograft models place foreign cells or tissue in a host animal.

The subject of data set [2] is A-375. Description: Antitumor activity against human A-375 cells xenografted in Balb/c nude mouse assessed as reduction in cell invasion at 75 mg/kg, ip administered 3 times a week during first week and twice a week for next 2 weeks measured post last dose. Conditions: time 3.0 weeks. Format: functional, organism-based. The method, boiled down: as §1
Data set [3] in a line: Toxicity in Balb/c nude mouse xenografted with human A-375 cells assessed as reduction in body weight at 75 mg/kg, ip administered 3 times a week during first week and twice a week for 2 week. It is filed as organism-based. Conditions: in vivo, 504 h, time 3 weeks. The method, boiled down: (§2)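 Balb/c nude mice inoculated s.c. in right flank with 10×10^6 A375 cells in PBS under isoflurane; dosing started once mean tumor volume reached 110-130 mm3, groups allocated Day 14. IP dosing for three weeks; vehicle DMSO/Tween 80 (vol/vol) plus injectable saline (8 vol), solutions made daily. Body weight followed during treatment; gross pathology at study termination; n = 4 mice per group reported.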

Data set [4] has as its system A-375. Description: Antitumor activity against human A-375 cells xenografted in Balb/c nude mouse assessed as reduction in mitotic index at 75 mg/kg, ip administered 3 times a week during first week and twice a week for next 2 weeks measured post last dose. Format: functional, organism-based. Conditions: time 3.0 weeks. The method, boiled down:
as §1

In data set [5] the test system is A-375. Description: Antitumor activity against human A-375 cells xenografted in Balb/c nude mouse assessed as reduction in cell invasion at 30 mg/kg, ip administered 5 times a week for 3 weeks measured post last dose. It is filed as functional, organism-based. The method, boiled down:
as §1

Data set [6] deals with A-375. Description: Antitumor activity against human A-375 cells xenografted in Balb/c nude mouse assessed as reduction in tumor weight at 75 mg/kg, ip administered 3 times a week during first week and twice a week for next 2 weeks measured post last dose. Format: functional, organism-based. Conditions: time 3.0 weeks. The method, boiled down:
as §1

A short description of data set [7]: Toxicity in Balb/c nude mouse xenografted with human A-375 cells assessed as effect on spleen pathology at 75 mg/kg, ip administered 3 times a week during first week and twice a week for 2 week measured post last dose by pathological analysis. Conditions: in vivo, 504 h, time 3 weeks. It is filed as organism-based. A digest of the protocol: as §2
The subject of data set [8] is A-375. Description: Antitumor activity against human A-375 cells xenografted in Balb/c nude mouse assessed as reduction in tumor size at 30 mg/kg, ip administered 5 times a week for 3 weeks by caliper method. Format: functional, organism-based. A digest of the protocol:
as §1

Data set [9] relates to A-375. The experiment in a line: Antitumor activity against human A-375 cells xenografted in Balb/c nude mouse assessed as change in tumor stroma at 75 mg/kg, ip administered 3 times a week during first week and twice a week for next 2 weeks measured post last dose by trichrome staining based histopathological analysis. It is filed as functional, organism-based. Conditions: time 3.0 weeks. The method, boiled down:
as §1

Data set [10] concerns A-375. Description: Antitumor activity against human A-375 cells xenografted in Balb/c nude mouse assessed as reduction in mitotic index at 30 mg/kg, ip administered 5 times a week for 3 weeks measured post last dose. Format: functional, organism-based. The method, boiled down: as §1
A short description of data set [11]: Toxicity in Balb/c nude mouse xenografted with human A-375 cells assessed as effect on liver pathology at 75 mg/kg, ip administered 3 times a week during first week and twice a week for 2 week measured post last dose by pathological analysis. Conditions: in vivo, 504 h, time 3 weeks. It is filed as organism-based. A digest of the protocol: as §2

The structures appear in SMILES notation. Active and inactive are the calls of the source. No cut-off for these calls is given here.

Take `CNc1nc2ccccc2n2c(-c3ccc(O)c(O)c3)cnc12`: the outcome with A-375 [1] and with A-375 [9] was inactive. Also, the result with A-375 [2], with A-375 [4], in the data set with A-375 [5], in the data set on A-375 [6], with A-375 [8] and in the data set on A-375 [10] was Active. In addition, the Activity entry in data set [3], in [7] and in data set [11] was “Toxic” in each case.
